In ChEMBL document CHEMBL4028851, “Discovery of Potent Small-Molecule Inhibitors of Ubiquitin-Conjugating Enzyme UbcH5c from α-Santonin Derivatives” (J Med Chem, 2017):
Calls of active or inactive are those of the source. The rule behind the calls is not given here.

How the values were obtained:
in vitro = conditions: human, HEK-293T cells
[1] = AUC (0 to infinity) in Sprague-Dawley rat at 1 mg/kg, iv by LC-MS/MS analysis; assay type: ADME, organism-based; parameters: dose 1 mg/kg, time infinity, route intravenous; conditions: in vivo
[2] = Half life in rat liver microsomes at 5 uM in preincubated for 3 mins followed by NADPH addition measured up to 90 mins; assay type: ADME, microsome
Outline: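 Rat liver microsomes (0.5 mg/mL) were used in 100 mM potassium phosphate, pH 7.4, with compound at 5 µM final. After 3 min preincubation at 37 °C, an NADPH-generating system was added (4 mM MgCl2, 1 mM NADP+, 10 mM glucose 6-phosphate, 1 unit/mL G6PDH). Incubation continued for 0–90 min and was stopped with ice-cold acetonitrile.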

[3] = target: Ubiquitin-conjugating enzyme E2 D1 (Homo sapiens) (UniProt P51668); test: Inhibition of UbcH5a (unknown origin) at 2.5 to 10 uM preincubated for 15 mins followed by E1, Ub and ATP addition measured after 40 mins by Western blot analysis
Sequence of Ubiquitin-conjugating enzyme E2 D1 (Homo sapiens) (P51668 whole entry): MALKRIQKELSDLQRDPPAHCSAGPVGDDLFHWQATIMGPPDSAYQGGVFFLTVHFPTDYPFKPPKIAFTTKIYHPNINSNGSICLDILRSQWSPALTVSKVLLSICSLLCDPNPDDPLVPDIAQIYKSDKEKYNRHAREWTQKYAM

[4] = Half life in rat plasma at 5 uM; assay type: ADME, cell-free
Outline: (§1)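 Compound (5 µM final, from a 25 mM DMSO stock) was incubated at 37 °C in rat plasma (0–90 min) or rat whole blood (0, 5, 10, 30, 60, 90 min). Reactions were quenched with ice-cold acetonitrile, centrifuged, and the supernatants analysed.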

[5] = Half life in rat whole blood at 5 uM; assay type: ADME
Outline: as §1

[6] = Tmax in Sprague-Dawley rat at 5 mg/kg, po via gavage by LC-MS/MS analysis; assay type: ADME, organism-based; conditions: in vivo
Outline: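 Male Sprague-Dawley rats (about 200‒220 g; n = 6) were fasted overnight and gavaged with 5 mg/kg as a suspension in 0.5% methylcellulose. Blood was taken from the orbital artery at 0.083–24 h into heparin tubes. Plasma was quantified by LC/MS/MS (ESI, MRM), with noncompartmental analysis. Bioavailability was referenced to a 1 mg/kg iv dose. Values are mean ± SD.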

[7] = target: Ubiquitin-conjugating enzyme E2 D3 (Mus musculus) (UniProt P61079); test: Inhibition of UbcH5c in mouse b.End3 cells assessed as decrease in TNF-alpha-mediated IkB-alpha degradation at 10 uM preincubated for 2 hrs followed by TNF-alpha stimulation for 15 mins by Western blot analysis
Sequence of Ubiquitin-conjugating enzyme E2 D3 (Mus musculus) (P61079 whole entry, looked up): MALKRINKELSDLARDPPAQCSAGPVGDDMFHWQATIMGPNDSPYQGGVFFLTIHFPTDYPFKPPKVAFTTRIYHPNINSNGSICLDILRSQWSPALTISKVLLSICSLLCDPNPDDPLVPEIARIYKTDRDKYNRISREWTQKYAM

Rattus norvegicus = test: Antiarthritic activity in Wistar rat Freund's adjuvant-induced arthritis model assessed as reduction in hind paw swelling at 5 to 20 mg/kg, po qd administered on day 10 to 20 postimmunization measured every 2 to 3 days during compound dosing; assay type: functional, organism-based
Outline: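 Adjuvant arthritis was induced by intradermal CFA (0.1 mL) into the base of the left hind paw (day 0), with a boost 10 days later. Rats were dosed orally once daily at 5 or 20 mg/kg from day 10 to day 20, with 10 rats per group. Vehicle controls received 0.3% sodium carboxymethylcellulose. Two blinded observers scored the animals every 2 or 3 days. Data are mean ± S.E.M.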

AUC(0-inf) [1]: 408 ng·h/mL
half-life at 5 µM [2]: 2.11 h
inhibition [3]: Active
half-life at 5 µM [4]: 1.43 h
half-life at 5 µM [5]: 0.663 h
Tmax [6]: 3.83 h
inhibition [7]: Active
SMILES: C=C1C(=O)O[C@H]2c3c(C)c(OCc4ccccc4Br)cc(C)c3CC[C@@H]12
cytotoxicity at 5 µM (in vitro): < 20%
Activity (Rattus norvegicus): Active
